# Results from different studies.
# Protocols differ between the studies behind these lines.
# Cell line: NCI-H460
# Effect on: cell growth or viability
SMILES,assay,setting,measurement,value
CCCCCCCCCCCCCCCCCCOc1cccc(CC(=O)OCCC[N+](C)(C)C)c1,SRB,10 µM,inhibition,4.47%
FC(F)(F)c1cc(OCc2cc(-c3ccc(Cl)cc3Cl)no2)c2ccccc2n1,MTS,72 h,IC50,> 100 µM
CCCCCCCCCCCCCCCCCCOc1ccc(CC(=O)OCC[N+](CC)(CC)CC)cc1,SRB,10 µM,inhibition,15.8%
COc1ccc(NC(=O)Nc2ccc(-c3cn(Cc4ccc(Cl)cc4)nn3)cc2)cc1,CCK-8,"50 µM, 72 h",viability,86.8%
CCCCCCCCCCCCCCCCCCOCC(COP(=O)([O-])OCC[N+](C)(C)C)OC (stereo not drawn),SRB,10 µM,inhibition,53.6%
COc1ccc(NC(=O)Nc2ccc(-c3cn(Cc4cccc(Cl)c4)nn3)cc2)cc1,CCK-8,"50 µM, 72 h",viability,87.4%
O=C(CSc1nc2ccccc2s1)N/N=C/c1ccc(OCC(=O)Nc2ccc(Br)cc2)cc1,MTS,72 h,IC50,14 µM
FC(F)(F)c1ccc(-c2cc(COc3cc(C(F)(F)F)nc4ccccc34)on2)cc1,MTS,72 h,IC50,> 100 µM
COc1ccc(NC(=O)Nc2cccc(-c3cn(Cc4ccccc4C)nn3)c2)cc1,CCK-8,"50 µM, 72 h",viability,80.7%
O=c1cc(OCc2cc(-c3ccc(C(F)(F)F)cc3)no2)c2ccccc2o1,MTS,72 h,IC50,> 100 µM
COc1ccc(NC(=O)Nc2cccc(-c3cn(Cc4cccc(Cl)c4)nn3)c2)cc1,CCK-8,"50 µM, 72 h",viability,105%
C[C@H](Nc1ccc2c(c1)OCCn1cc(N3C(=O)OC[C@H]3C(F)F)nc1-2)C(N)=O,ATP luminescence,5 days,EC50,2.9 µM
FC(F)(F)c1ccc(-c2cc(CNc3cccc4cccnc34)on2)cc1,MTS,72 h,IC50,> 100 µM
CCCCCCCCCCCCCCCCCCOc1cccc(CC(=O)OCC[N+](C)(C)C)c1,SRB,10 µM,inhibition,2.4%
O=C(Nc1ccc(Cl)cc1)Nc1cccc(-c2cn(Cc3cccc(Br)c3)nn2)c1,CCK-8,"50 µM, 72 h",viability,88.2%
CCCCCCCCCCCCCCCCCCOc1ccccc1CC(=O)OCC[N+]1(C)CCCC1,SRB,10 µM,inhibition,72.5%
O=C(CSc1nc2ccccc2s1)N/N=C/c1ccc(OCC(=O)Nc2cccc([N+](=O)[O-])c2)cc1,MTS,72 h,IC50,15.8 µM
N#Cc1ccc(-c2cc(COc3cc(=O)oc4ccccc34)on2)cc1,MTS,72 h,IC50,> 100 µM
CCCCCCCCCCCCCCCCCCOc1cccc(CC(=O)OCC[N+]2(C)CCCC2)c1,SRB,10 µM,inhibition,4.17%
COc1ccc(NC(=O)Nc2cccc(-c3cn(Cc4ccc(Br)cc4)nn3)c2)cc1,CCK-8,"50 µM, 72 h",viability,106%
CCCCCCCCCCCCCCCCCCOc1ccc(CC(=O)OCC[N+]2(C)CCCC2)cc1,SRB,10 µM,inhibition,0.31%
c1ccc(-c2cc(CNc3cccc4cccnc34)on2)nc1,MTS,72 h,IC50,> 100 µM
CCCCCCCCCCCCCCCCCCOc1ccc(CC(=O)OCC[N+]2(C)CCOCC2)cc1,SRB,10 µM,inhibition,0.33%
COc1ccc(NC(=O)Nc2ccc(-c3cn(Cc4ccc(C)cc4)nn3)cc2)cc1,CCK-8,"50 µM, 72 h",viability,83.2%
O=c1cc(OCc2cc(-c3ccc(Cl)cc3Cl)no2)c2ccccc2o1,MTS,72 h,IC50,> 100 µM
COc1ccc(NC(=O)NCc2cn(Cc3ccccc3C)nn2)cc1,CCK-8,"50 µM, 72 h",viability,106%
O=c1cc(OCc2cc(-c3ccccn3)no2)c2ccccc2o1,MTS,72 h,IC50,> 100 µM
